≈ marks a conversion by molar mass, not a printed value.
Experiments:
[1] = test system: Salmonella typhimurium; assay: Antibacterial activity against 1 MOI Salmonella enterica subsp. enterica serovar Typhimurium infected in mouse peritoneal macrophages assessed as reduction in bacterial growth after 24 hrs; format: functional, organism-based
Outline: (§1)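 J774A.1 cells or thioglycolate-elicited BALB/c peritoneal macrophages seeded at 200,000/well, overnight 37°C 5% CO2; infected with GFP strain SDT1416, 1 h invasion, washed, 1 h in DMEM with 15 μg/ml gentamicin. Then fresh DMEM plus 15 μg/ml gentamicin with or without peptide (DMSO vehicle) for 24 h at 37°C; macrophages lysed with 1% Triton X-100, plated on LB agar for CFU.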

[2] = Cytotoxicity against mouse J774A1 cells assessed as reduction in metabolic activity at 100 uM after 24 hrs by MTT assay; format: ADME, cell-based, J774.A1; details: read-out: INH
Outline: (§2)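 Cells seeded at 40,000/well in 96-well plates, overnight 37°C 5% CO2, then treated 24 h in fresh DMEM. MTT (4 mg/ml stock in PBS) added for up to 3 h. Formazan solubilized overnight at 37°C in SDS/dimethylformamide/acid lysis buffer, OD read at 575 nm. Paired t tests.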

[3] = test system: J774.A1; assay: Drug uptake in mouse J774A1 cells assessed as total peptide concentration at 50 uM after 5 hrs at 4 degC by HPLC analysis; format: ADME, cell-based; details: j774.a1, 5 h
Outline: (§3)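 J774A.1 cells were seeded at 300,000 per well and allowed to adhere for 24 h at 37°C in 5% CO2. Medium was replaced with DMEM containing unlabeled peptide, and cells were held at 37°C or 4°C. After three washes in ice-cold PBS, cells were lysed in NP-40 buffer and debris spun out. Reverse-phase HPLC was read at 280 nm. Peaks at 17.5 and 17.75 min were integrated against a standard curve. Intracellular mM was calculated from 300,000 cells at 1 pl each, using monomer mass.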

[4] = test system: J774.A1; assay: Drug uptake in mouse J774A1 cells assessed as total peptide concentration at 150 uM after 24 hrs at 37 degC by HPLC analysis; format: ADME, cell-based; details: j774.a1, 24 h
Outline: (§4)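 J774A.1 cells were incubated with unlabeled peptide for 5 or 24 h at 37°C or 4°C, washed in ice-cold PBS and lysed with NP-40 buffer. Lysates were run on reverse-phase HPLC with an acetonitrile/0.1% TFA gradient and A280 fractions. Monomer (~17.5 min) and dimer (~17.75 min) peak areas were compared against a standard curve. Intracellular mM was calculated using 300,000 cells and 1 pl/cell, with concentration expressed as monomer mass.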

[5] = test system: Salmonella typhimurium; assay: Antibacterial activity against 1 MOI Salmonella enterica subsp. enterica serovar Typhimurium infected in mouse J774A1 cells assessed as fold reduction in bacterial growth at 100 uM after 12 hrs; format: functional, J774.A1
[6] = Cytotoxicity against mouse peritoneal macrophages assessed as live cells at 50 uM by calcein AM assay; format: cell-based, Peritoneal macrophage cell; details: read-out: Activity
Outline: (§5)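 Cells seeded at 300,000/well and allowed to adhere, then given fresh DMEM with or without peptide for 24 h. Cells trypsinized, stained with a mammalian Live/Dead viability/cytotoxicity kit and analyzed by flow cytometry. Wilcoxon exact test.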

[7] = test system: Salmonella typhimurium; assay: Antibacterial activity against 10 MOI Salmonella enterica subsp. enterica serovar Typhimurium G785 transfected with SOS-inducible beta-galactosidase reporter infected in mouse J774A1 cells assessed as bacterial number at 150 uM after 4 hrs postinfection; format: functional, J774.A1
Outline: (§6)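 J774A.1 cells infected at MOI 10 with sulA promoter-lacZ reporter strain G785 using the gentamicin-protection protocol, treated with peptide (DMSO vehicle controls) plus 15 μg/ml gentamicin for 4 or 24 h. Released bacteria were plated for colony counts in parallel, and were incubated with 33 μM C12FDG (with 0.2 mM EDTA) in LB for 2 h at 37°C. Flow cytometry gave % fluorescein-positive among LPS-antibody-positive particles; Wilcoxon exact test.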

[8] = Cytotoxicity against mouse peritoneal macrophages assessed as increase in metabolic activity at 150 uM after 24 hrs by MTT assay; format: ADME, cell-based; details: peritoneal macrophage cell; outline: as §2
[9] = test system: J774.A1; assay: Drug uptake in mouse J774A1 cells assessed as total peptide concentration at 50 uM after 24 hrs at 37 degC by HPLC analysis; format: ADME, cell-based; details: j774.a1, 24 h; outline: as §3
[10] = test system: J774.A1; assay: Drug uptake in mouse J774A1 cells assessed as total peptide concentration at 100 uM after 5 hrs at 37 degC by HPLC analysis; format: ADME, cell-based; details: j774.a1, 5 h; outline: as §4
[11] = test system: Salmonella typhimurium; assay: Antibacterial activity against 1 MOI Salmonella enterica subsp. enterica serovar Typhimurium infected in mouse peritoneal macrophages assessed as reduction in bacterial growth at 150 uM after 24 hrs relative to DMEM control; format: functional; set-up: scale not given: the % may be the effect or the level left; outline: as §1
[12] = test system: J774.A1; assay: Drug uptake in mouse J774A1 cells at 1 uM after 4 hrs by confocal laser microscopy; format: ADME, cell-based; details: j774.a1, 4 h
Outline: (§7)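 Cells were seeded at 200,000 per chamber-slide well and left to adhere overnight at 37°C. They were then exposed in DMEM to peptide carrying an N-terminal rhodamine label, at 37°C or, where stated, 4°C. Cells were washed three times in PBS, fixed in 4% paraformaldehyde for 30 min, and mounted in antifade. Optical slices near the cell centre were imaged by confocal laser microscopy.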

[13] = test system: J774.A1; assay: Drug uptake in mouse J774A1 cells assessed as dimer to monomer peptide ratio at 150 uM after 5 hrs at 4 degC by HPLC analysis; format: ADME, cell-based; details: j774.a1, 5 h; outline: as §4
[14] = Cytotoxicity against mouse J774A1 cells assessed as live cells at 100 uM by calcein AM assay; format: cell-based, J774.A1; details: read-out: Activity; outline: as §5
[15] = test system: J774.A1; assay: Drug uptake in mouse J774A.1 cells assessed as dimer to monomer peptide ratio at 100 uM after 24 hrs at 4 degC by HPLC analysis; details: J774A.1, 24 h
[16] = test system: J774.A1; assay: Drug uptake in mouse J774A1 cells at 0.5 uM after 5 mins by confocal laser microscopy; format: ADME, cell-based; details: j774.a1, 5 min; outline: as §7
[17] = test system: J774.A1; assay: Cytotoxicity against mouse J774A1 cells assessed as dead cells at 50 uM by propidium iodide assay; format: cell-based; details: j774.a1, 50 µM; outline: as §5
[18] = test system: J774.A1; assay: Cytotoxicity against mouse J774A1 cells assessed as metabolic activity at 50 uM after 24 hrs by MTT assay; format: ADME, cell-based; details: j774.a1, 24 h; outline: as §2
[19] = test system: Salmonella typhimurium; assay: Antibacterial activity against 10 MOI Salmonella enterica subsp. enterica serovar Typhimurium G785 transfected with SOS-inducible beta-galactosidase reporter infected in mouse J774A1 cells assessed as bacterial number at 100 uM after 24 hrs postinfection; format: functional, J774.A1; outline: as §6
[20] = test system: Salmonella typhimurium; assay: Antibacterial activity against 10 MOI Salmonella enterica subsp. enterica serovar Typhimurium G785 transfected with SOS-inducible beta-galactosidase reporter infected in mouse J774A1 cells assessed as SOS induction at 100 uM after 24 hrs postinfection; format: functional, J774.A1; outline: as §6
[21] = test system: Salmonella typhimurium; assay: Antibacterial activity against 10 MOI Salmonella enterica subsp. enterica serovar Typhimurium G785 transfected with SOS-inducible beta-galactosidase reporter infected in mouse J774A1 cells assessed as SOS induction at 100 uM after 4 hrs postinfection; format: functional, J774.A1; outline: as §6
[22] = test system: Salmonella typhimurium; assay: Antibacterial activity against 10 MOI Salmonella enterica subsp. enterica serovar Typhimurium G785 transfected with SOS-inducible beta-galactosidase reporter infected in mouse J774A1 cells assessed as SOS induction at 150 uM after 4 hrs postinfection; format: functional, J774.A1; outline: as §6
[23] = test system: Salmonella typhimurium; assay: Antibacterial activity against Salmonella enterica subsp. enterica serovar Typhimurium SDT1416; format: functional
Outline: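 MIC by NCCLS broth microdilution against GFP-expressing strain SDT1416.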

- Drug uptake [3]: 1.2 mM
- Drug uptake [4]: 30.1 mM
- Drug uptake [9]: 1.4 mM
- Drug uptake [10]: 8 mM
- Drug uptake [12]: Active
- Ratio [13]: 8.8
- Ratio [15]: 11.5
- Drug uptake [16]: Active
- MIC [23]: 64 µM (≈ 62 µg/mL)
SMILES: N=C(N)NCCC[C@@H](NC(=O)[C@@H](CS)NC(=O)[C@@H](Cc1ccc(O)cc1)NC(=O)[C@@H](Cc1c[nH]c2ccccc12)NC(=O)[C@@H](CCCNC(=N)N)NC(=O)[C@H](N)Cc1c[nH]c2ccccc12)C(=O)O
- Activity [1]: Dose-dependent effect
- cytotoxicity at 24 h, 100 µM [2]: 17.3%
- fold change (FC) [5]: < 50
- viability at 50 µM [6]: 94.2%
- Activity [7]: 3%
- Activity [8]: 18%
- Activity [11]: 72.3%
- viability at 100 µM [14]: 58.9%
- Activity [17]: 4.3%
- Activity [18]: Non-toxic
- Activity [19]: 2.8%
- Activity [20]: 16.5%
- Activity [21]: 1.3%
- Activity [22]: 8.5%
